# Experimental data taken from PubChem BioAssay.
# Active and inactive are the calls of the source.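 Rule for the calls, unless noted: active = Her2 level under about 52% in both replicate screens, with viability over 70% of control (limit read from the data); inconclusive = Her2 under the limit in one screen only, or viability under 70%; inactive = Her2 level above the set limit.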
# Columns and labels:
# [1] = Her2 expression decrease, cell viability multiplex – SKBR3 breast tumor cells, AlphaScreen, ATP viability, primary screen (AID 461); details: SKBR3 Her2 protein level, 18-24 h, measured here: SKBR3 viability, ATP luminescence, at 10 µM;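 for Her2 level: lower value means less Her2 protein in the cells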;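 for viability: percent of carrier control wells set as 100% viability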
# [2] = target: Receptor tyrosine-protein kinase erbB-2 (Homo sapiens) (UniProt P04626); assay: as above; details: 18-24 h, at 10 µM, stronger effect = lower value
# Receptor tyrosine-protein kinase erbB-2 (Homo sapiens), sequence (P04626 whole entry, looked up): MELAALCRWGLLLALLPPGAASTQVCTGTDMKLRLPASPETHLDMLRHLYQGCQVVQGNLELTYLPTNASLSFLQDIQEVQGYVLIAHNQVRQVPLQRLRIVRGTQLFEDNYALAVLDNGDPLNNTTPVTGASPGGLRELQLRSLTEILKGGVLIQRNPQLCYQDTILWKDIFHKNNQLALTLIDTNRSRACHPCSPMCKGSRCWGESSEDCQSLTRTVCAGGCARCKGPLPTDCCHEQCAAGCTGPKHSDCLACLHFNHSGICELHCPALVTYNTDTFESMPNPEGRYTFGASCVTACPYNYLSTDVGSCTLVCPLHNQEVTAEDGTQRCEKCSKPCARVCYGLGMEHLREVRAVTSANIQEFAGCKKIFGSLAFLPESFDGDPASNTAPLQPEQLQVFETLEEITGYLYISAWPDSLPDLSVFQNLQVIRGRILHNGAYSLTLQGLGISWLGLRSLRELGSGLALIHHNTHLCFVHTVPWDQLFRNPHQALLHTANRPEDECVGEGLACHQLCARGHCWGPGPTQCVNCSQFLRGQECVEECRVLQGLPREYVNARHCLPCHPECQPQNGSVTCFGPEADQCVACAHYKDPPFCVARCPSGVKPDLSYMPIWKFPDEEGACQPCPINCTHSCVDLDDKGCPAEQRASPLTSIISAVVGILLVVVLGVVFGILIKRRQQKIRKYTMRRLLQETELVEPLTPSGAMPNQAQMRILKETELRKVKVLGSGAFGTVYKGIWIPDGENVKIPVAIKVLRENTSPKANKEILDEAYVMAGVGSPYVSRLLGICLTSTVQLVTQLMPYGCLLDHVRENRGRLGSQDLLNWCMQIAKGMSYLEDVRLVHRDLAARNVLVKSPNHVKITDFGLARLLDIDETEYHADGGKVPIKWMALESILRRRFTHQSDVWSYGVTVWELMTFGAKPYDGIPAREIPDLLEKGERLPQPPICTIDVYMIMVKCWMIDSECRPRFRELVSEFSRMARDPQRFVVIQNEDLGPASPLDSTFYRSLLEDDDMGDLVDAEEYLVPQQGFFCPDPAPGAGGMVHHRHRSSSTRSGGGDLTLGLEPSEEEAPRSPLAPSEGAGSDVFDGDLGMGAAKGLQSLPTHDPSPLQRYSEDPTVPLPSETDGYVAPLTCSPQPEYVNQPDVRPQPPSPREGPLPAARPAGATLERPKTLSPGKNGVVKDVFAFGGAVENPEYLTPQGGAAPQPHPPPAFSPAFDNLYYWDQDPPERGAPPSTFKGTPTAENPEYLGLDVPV
# [3] = reduced viability of SK-BR-3 breast cancer cells – cell-based, 24 h, human, pilot screen (AID 572;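 active = viability at or below 10% of carrier control in both of two separate runs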;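 note: compound exposure lasted between 18 and 24 h rather than exactly 24 h; 100% = carrier-treated control wells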); details: SK-BR-3 viability, CellTiter-Glo luminescence, at 10 µM, stronger effect = lower value
# [4] = HUVEC growth inhibition – cell-based, human, primary screen (AID 575;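 active = viability at or below 30% in both replicate assays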;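 note: 100% = median of untreated cell wells with 0.1% DMSO on each plate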); details: HUVEC proliferation, CellTiter-Glo luminescence, 72 h; at 10 µM; stronger effect = lower value
# Outline: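 Assay system: Primary human umbilical vein endothelial cells | Quantity: 1250 cells per well | Medium: Supplemented EBM, 2% fetal bovine serum | Detection: CellTiter-Glo luminescence measuring cellular ATP | Read-out: % viability vs DMSO wells | Plate: Collagen-coated 384-well format | Times: 72 h exposure, 37 °C, 5% CO2, 30 min RT equilibration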
# [5] = H69AR cell proliferation blockers – human, duplicate replicates, primary screen (AID 580;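 active = viability at or under a set limit in both replicates, limit being median viability minus 3 SD, cut at about 48% in these data, passing the limit was not always enough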;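 note: 100% = mean luminescence of untreated wells and 0% = no signal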); details: H69AR lung tumor cells viability, ATP luminescence, 72 h; at 10 µM; stronger effect = lower value
# [6] = MRP1 drug-resistance reversers in H69AR cells – cell-based, doxorubicin co-treatment, pilot screen (AID 601;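 active = viability loss from added drug above about 55%, and viability with drug at most 40%, in both replicates, limit read from the data, passing the limit was not always enough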); details: CellTiter-Glo, 72 h, at 10 µM; for differential viability (reversal): stronger effect = higher value
# [7] = yeast transport mutant growth inhibition pilot in 384-well plates, post-Golgi transport modulator project (AID 636; in the data active = inhibition above about 31%); details: absorbance 615 nm, about 18 h, stronger effect = higher value
# [8] = growth suppression of yeast trafficking mutant, preliminary HTS, modulators of trafficking downstream of Golgi apparatus project, 1536-format plate, OD 615 nm (AID 637; in the data active = inhibition above about 30%); details: yeast transport mutant growth, absorbance 615 nm, 18 h; stronger effect = higher value
# [9] = H69AR cells + 2 uM doxorubicin, measured here: viability with 2 uM doxorubicin, stronger effect = lower value
# [10] = H69AR cells, compound alone cytotoxicity
Compound,viability [1],Her2 level [2],viability [3],viability [4],viability [5],differential viability (reversal) ([6]; H69AR cells + 2 uM doxorubicin),"viability [6, 9]","viability [6, 10]",inhibition [7],inhibition [8]
Cc1cccc(N=C2NC(=O)CS2)c1C,108%,80% (inactive),108% (inactive),87.1% (inactive),91.9% (inactive),3.6% (inactive),88.3%,91.9%,0.4% (inactive),-0.81% (inactive)
COc1cccc(N2CCN(C(=O)C3C4C=CC5(CN(Cc6ccccc6Cl)C(=O)C35)O4)CC2)c1 (stereo not given),83.5%,97% (inactive),83.5% (inactive),78.6% (inactive),100% (inactive),9.13% (inactive),91.3%,100%,-3.42% (inactive),-6.17% (inactive)
Nc1nnnn1/N=C/c1ccccc1OCc1ccccc1,118%,96.5% (inactive),118% (inactive),78.9% (inactive),95.3% (inactive),8.29% (inactive),87%,95.3%,-4.13% (inactive),2.42% (inactive)
CC1CCN(S(=O)(=O)c2ccc(S(=O)(=O)NCC(=O)C(C)(C)C)cc2)CC1,108%,97% (inactive),108% (inactive),92.7% (inactive),91.8% (inactive),6.57% (inactive),85.3%,91.8%,-6.97% (inactive),-8.23% (inactive)
Cc1ccccc1C(=O)Nc1c(C(=O)N2CCCC2)cnn1-c1ccccc1,112%,79% (inactive),112% (inactive),106% (inactive),91.9% (inactive),9.86% (inactive),82%,91.9%,-7.7% (inactive),-0.63% (inactive)
Nc1c(C2=NCCO2)nnn1Cc1ccccc1,118%,95.5% (inactive),118% (inactive),94% (inactive),87.3% (inactive),0.315% (inactive),87%,87.3%,-3.42% (inactive),3.28% (inactive)
O=C(Cn1c(=O)n(Cc2ccc3c(c2)OCO3)c(=O)c2ccccc21)N1CCCc2ccccc21,87.5%,80.5% (inactive),87.5% (inactive),66.5% (inactive),82.2% (inactive),3.96% (inactive),78.3%,82.2%,-0.39% (inactive),1.8% (inactive)
CCOC(=O)c1ccc(N2C(=O)C3CC=CCC3C2=O)cc1 (stereo not given),112%,116% (inactive),112% (inactive),92.8% (inactive),99.3% (inactive),7.42% (inactive),91.9%,99.3%,-6.4% (inactive),-10.2% (inactive)
CCc1nnc(NC(=O)c2cccc(C(=O)Nc3nnc(CC)s3)n2)s1,53.5%,72% (inactive),53.5% (inactive),3.29% (active),8.87% (active),1.33% (inactive),7.54%,8.87%,83.5% (active),73% (active)
O=C(CSc1nnc(-c2ccccc2F)o1)OCc1ccccc1,83.5%,88.5% (inactive),83.5% (inactive),102% (inactive),102% (inactive),17.8% (inactive),84.3%,102%,-5.68% (inactive),2.95% (inactive)
COc1ccc(N(CC(=O)NCCSC(C)(C)C)S(C)(=O)=O)c(OC)c1,91%,97.5% (inactive),91% (inactive),106% (inactive),92.8% (inactive),-8.27% (inactive),101%,92.8%,1.04% (inactive),2.62% (inactive)
COCCOC(=O)c1[nH]c2c(c1C)C(=O)CC(c1ccc(N(C)C)cc1)C2 (stereo not given),111%,116% (inactive),111% (inactive),91.1% (inactive),83.5% (inactive),-20.9% (inactive),104%,83.5%,-6.16% (inactive),-5.87% (inactive)
CCOC(=O)CN(C(=O)CSc1nnc(-c2ccncc2)n1CCCN(C)C)c1ccccc1,107%,98.5% (inactive),107% (inactive),106% (inactive),87.6% (inactive),9.5% (inactive),78.1%,87.6%,-5.19% (inactive),1.9% (inactive)
O=c1[nH]cnc2c1nc(SCc1ccccc1)n2C1OC(CO)C(O)C1O (stereo not given),94.5%,88% (inactive),94.5% (inactive),92.4% (inactive),101% (inactive),8.52% (inactive),92.2%,101%,-5.54% (inactive),4.6% (inactive)
